# Reference: ChEMBL document CHEMBL1143591, “Synthesis and biological evaluation of 11-substituted 6-aminobenzo[c]phenanthridine derivatives, a new class of antitumor agents” (2005)
# Tests used:
# Assay type in all cases: functional
# Conditions in all cases: Homo sapiens
# HL-60 = assay: Concentration required to inhibit 50% cell growth of HL-60 Leukemia cell line
# Procedure, shortened: (§1)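 Tested in the NCI in vitro Human Tumor Cell Line Screen. The GI50 is the concentration that causes 50% inhibition of net cell growth and is reported as the log of the molar concentration. If that level is not reached or is exceeded, the value is given as greater or less than the highest or lowest drug concentration.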
# K562 = assay: Concentration required to inhibit 50% cell growth of K-562 Leukemia cell line; procedure, shortened: as §1
# MOLT-4 = assay: Concentration required to inhibit 50% cell growth of MOLT-4 Leukemia cell line; procedure, shortened: as §1
# CCRF-CEM = assay: Concentration required to inhibit 50% cell growth of CCRF-CEM Leukemia cell line; procedure, shortened: as §1
# RPMI-8226 = assay: Concentration required to inhibit 50% cell growth of RPMI-8226 Leukemia cell line; procedure, shortened: as §1
SMILES,GI50 (HL-60) [nM],GI50 (K562) [nM],GI50 (MOLT-4) [nM],GI50 (CCRF-CEM) [nM],GI50 (RPMI-8226) [nM]
COc1ccc([C@H]2Cc3ccccc3-c3nc(N)c4ccccc4c32)cc1OC,7080,2820,2950,1120,2400
COc1ccc([C@H]2Cc3ccccc3-c3nc(N)c4ccccc4c32)cc1O,8130,1620,14500,13800,5010
COc1ccc([C@H]2Cc3ccccc3-c3nc(N)c4ccccc4c32)c(OC)c1OC,6760,4270,3470,20900,4270
Nc1nc2c3ccccc3cc(-c3ccc4c(c3)OCO4)c2c2ccccc12,4470,794,3310,4070,2820
Nc1nc2c(c3ccccc13)[C@@H](c1ccc3c(c1)OCO3)Cc1ccccc1-2,5500,3090,4790,3550,3310
Nc1nc2c(c3ccccc13)[C@@H](c1ccco1)Cc1ccccc1-2,4170,3090,3720,3310,2820
COc1ccc(OC)c([C@H]2Cc3ccccc3-c3nc(N)c4ccccc4c32)c1,13800,7590,15500,17800,4680

# The next molecules have a lower GI50 (HL-60) than those just listed; values first:
GI50 (HL-60) [nM],GI50 (K562) [nM],GI50 (MOLT-4) [nM],GI50 (CCRF-CEM) [nM],GI50 (RPMI-8226) [nM],SMILES
63.1,79.4,372,288,240,COc1cc(-c2cc3ccccc3c3nc(N)c4ccccc4c23)cc(OC)c1OC
380,339,437,372,288,COc1ccc(-c2cc3ccccc3c3nc(N)c4ccccc4c23)c(OC)c1OC
61.7,45.7,234,170,126,COc1ccc(-c2cc3ccccc3c3nc(N)c4ccccc4c23)cc1OC
1700,813,2630,2630,1820,COc1cc([C@H]2Cc3ccccc3-c3nc(N)c4ccccc4c32)cc(OC)c1OC
437,4070,1200,9770,4570,Nc1nc2c3ccccc3cc(-c3ccco3)c2c2ccccc12
288,282,631,871,427,COc1cc([C@H]2Cc3ccccc3-c3nc(N)c4ccccc4c32)cc(OC)c1O
309,219,933,309,363,COc1ccc(-c2cc3ccccc3c3nc(N)c4ccccc4c23)c(OC)c1
